Rows were chosen to be rich in hits. Some 1.9% of all compounds tested hit in one or more screens of this group.
ARFGAP1 inh – inhibitors of rat ARFGAP1; actives 0.26% (n = 360,000); inhibition, % at 16.5 µM; Arfgap1-stimulated ARF1 GTP hydrolysis, GDP FP detection;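 active = inhibition above a per-plate limit, mean inhibition of low control wells plus 3 SD, cut at about 25% in these data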
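System: truncated rat Arfgap1 GAP domain / Medium: HEPES-based buffer, pH 7.5 / Also added: N-terminally truncated human ARF1-GTP substrate / Incubation: enzyme reaction 120 min at 25 °C after 20 min preincubation / Measured by: FP of antibody-bound GDP Alexa 633 tracer, ex 620/em 688 nm / Replicates: singlicate, each compound tested once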
ASAP1 GAP inh – inhibitors of human ASAP1 ArfGAP activity | Q9ULH1 | ASAP1-stimulated ARF1 GTP hydrolysis, GDP FP detection | inhibition, % at 16.5 µM | actives 0.19% (n = 360,000); in the data active = inhibition above about 25%
Rtt109 Vps75 – C. albicans Rtt109 histone acetyltransferase inhibition. Q5AAJ8. purified Rtt109/Vps75, ThioGlo CoA-SH fluorescence, 4 h. inhibition, % at 34.9 µM. actives 0.16% (n = 330,000). AID 540336;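 active = inhibition of at least 50% in every replicate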
Efflux pump inh – antifungal efflux pump inhibition, Nile Red retention; AID 485275; inhibition, % at 10 µM; actives 0.44% (n = 330,000); S. cerevisiae Candida pump triplex;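 active = plate passing quality check with inhibition over a set limit, or well fluorescence over plate mean plus 4 SD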;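 note: Nile Red retained in pooled yeast measured as flow cytometry median fluorescence; higher means more Nile Red kept so more efflux inhibition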
FGF22 binding – shifts melting point of recombinant human FGF22. AID 651658. recombinant FGF22 thermal shift, SYPRO orange fluorescence; percent of sucrose octasulfate shift, DMSO zero. actives 1.5% (n = 340,000). activity (Tm shift, normalised), % at 9.99 µM. Q9HCT0;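 active = mean Tm shift, scaled 0 neutral to 100 positive control, at about 1.3% or above, every replicate too, limit read from the data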
Target sequence (Q9HCT0 whole entry, looked up): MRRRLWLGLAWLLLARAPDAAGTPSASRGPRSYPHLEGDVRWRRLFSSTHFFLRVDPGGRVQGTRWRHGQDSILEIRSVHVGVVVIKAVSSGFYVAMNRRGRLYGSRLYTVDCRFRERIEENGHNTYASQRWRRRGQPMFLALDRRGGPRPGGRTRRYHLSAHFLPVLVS
ARFGAP1 confirm – rat ARFGAP1 inhibition, confirmed | shares compounds with ARFGAP1 inh | ARFGAP1-stimulated ARF1 GTP hydrolysis, GDP tracer FP | inhibition, % at 16.5 µM | actives 30% (n = 890);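 active = average inhibition over triplicates above the hit cutoff set in the earlier primary screen, cut at about 25% in these data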
Target sequence (Q62848 whole entry, looked up): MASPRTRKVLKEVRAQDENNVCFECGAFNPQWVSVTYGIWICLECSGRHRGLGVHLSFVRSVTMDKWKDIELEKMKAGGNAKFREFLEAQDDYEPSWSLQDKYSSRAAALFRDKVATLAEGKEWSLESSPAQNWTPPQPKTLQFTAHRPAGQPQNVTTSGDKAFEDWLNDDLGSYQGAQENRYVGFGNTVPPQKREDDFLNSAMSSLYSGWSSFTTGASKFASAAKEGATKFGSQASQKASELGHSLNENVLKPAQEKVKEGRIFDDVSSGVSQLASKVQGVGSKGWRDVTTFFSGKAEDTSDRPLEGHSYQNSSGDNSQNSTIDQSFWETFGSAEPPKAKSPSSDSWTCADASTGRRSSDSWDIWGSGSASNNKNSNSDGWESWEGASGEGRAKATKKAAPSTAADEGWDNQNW
Numbers stand for hits; – = inactive; · = no result shown; + = active, no number.

SMILES | ARFGAP1 inh | ASAP1 GAP inh | Rtt109 Vps75 | Efflux pump inh | FGF22 binding | ARFGAP1 confirm
COC(=O)C1=C(C)N(Cc2cccc(C(F)(F)F)c2)C(=NCc2ccccc2C(F)(F)F)NC1c1cccc(F)c1 (stereo unspecified) | 27 | – | · | · | – | –
Cc1ccnc(Nc2ccc(CCO)cc2)n1 | 27 | – | · | · | – | –
O=C(C(=O)N1CCN(Cc2ccccc2)CC1)c1c[nH]c2ccccc12 | – | – | – | – | – | ·
CC(C)NC(=O)c1ccccc1NC(=O)CN(c1ccc2c(c1)OCO2)S(C)(=O)=O | 30 | – | – | – | · | –
CN1/C(=C/C2CC(=O)N(c3cccc4ccccc34)C2=O)C(C)(C)c2ccccc21 (stereo unspecified) | – | – | – | – | · | ·
CCCc1cc(=O)n2[nH]c(NCc3ccccc3F)nc2n1 | – | – | – | – | · | ·
COc1cc(OC)cc(C(=O)Nc2ccccc2-c2nnn(CC(=O)Nc3cc(C)on3)n2)c1 | 25 | – | – | – | – | 31
Cc1ccc(N2C(=O)CC(Sc3nc(C)cc(C)n3)C2=O)cc1 (stereo unspecified) | 25 | – | – | – | – | –
O=C(Nc1ccc(Nc2ccncc2)cc1)c1ccc([N+](=O)[O-])cc1 | – | – | – | – | – | ·
O=C(NCc1ccccc1)C(c1ccncc1)n1c(=O)c(-c2cc3ccccc3[nH]2)nc2ccccc21 (stereo unspecified) | 25 | – | · | · | – | –
Cc1cc2oc(C(=O)Nc3nonc3C)c(C)c2cc1C | – | – | – | – | – | ·
Cc1ccc(C(C)C)c(OCCN2CCc3ccccc3C2)c1 | – | – | – | – | · | ·
Cc1cccc(Nc2nc(-c3ccncc3)cs2)c1 | – | – | – | – | – | ·
CCOC(=O)c1ccc(NC(=S)N(CCCN2CCCC2)Cc2cccs2)cc1 | 25 | – | – | – | – | –
CCCCc1c(C)c2ccc(OCC(C)=O)cc2oc1=O | – | – | – | – | · | ·
COc1ccc(C2C(=O)N(CCc3ccccc3)CC(=O)N2C2CCCCC2)cc1 (stereo unspecified) | – | – | – | – | · | ·
CCn1c(CSc2nc3ccccc3s2)nnc1SCC(=O)c1ccc(O)c(O)c1 | 32 | – | – | – | · | –
C(=Cc1c[nH]c2ccccc12)c1nccc2ccccc12 | – | – | – | · | – | ·
O=[N+]([O-])c1ccc(N/N=C2\CC3CC=CC23)c([N+](=O)[O-])c1 (stereo unspecified) | – | – | – | – | – | ·
COc1cc2c(cc1OC)C(=O)N1[C@H]3c4cc(Cl)ccc4OC[C@@H]3[C@H](c3ccccc3)[C@]1(C)C(=O)N2 | – | – | – | · | – | ·
O=C1NCCNC(=O)c2ccccc2OCCOc2ccccc21 | – | – | – | – | – | ·
O=C(COC(=O)CNC(=O)c1ccc(Cl)cc1Cl)NC1CCCCC1 | 27 | – | – | – | – | –
O=C(Nc1ccc(Nc2ccncc2)cc1)c1ccc(Nc2ccnc3ccc([N+](=O)[O-])cc23)cc1[N+](=O)[O-] | 74 | – | – | – | – | +
COC(=O)C1=C(C)N(Cc2cccc(C(F)(F)F)c2)C(=NCc2ccccc2C(F)(F)F)NC1c1ccccc1C(F)(F)F (stereo unspecified) | – | – | · | · | – | ·
CCn1c(=O)n(CC)c2cc(NC(=O)c3ccccc3Cl)ccc21 | – | – | – | – | – | ·
SMILES | ARFGAP1 inh | ASAP1 GAP inh | Rtt109 Vps75 | Efflux pump inh | FGF22 binding | ARFGAP1 confirm
Cc1ccc(NC(=O)NNC(=O)COc2ccc([N+](=O)[O-])cc2)cc1C | 32 | – | – | – | – | 34
O=C(Nc1ccc2nn(-c3ccccc3)nc2c1)c1ccc2c(c1)OCO2 | 26 | – | – | – | · | 28
Cc1ccc(C)c(N(C(=O)Cn2nnc(-c3cccs3)n2)C(C(=O)NC2CCCC2)c2ccncc2)c1 (stereo unspecified) | 31 | – | – | – | · | –
Cc1cccc(NC(=S)NCC(c2cccnc2)N2CCOCC2)c1C (stereo unspecified) | – | – | – | – | – | ·
CCOC(=O)CSc1nnc(-c2cccnc2)n1C | – | – | – | – | – | ·
COCCC1CCCCN1C(=O)c1cc(COc2cccc(C(C)=O)c2)on1 (stereo unspecified) | 25 | – | – | – | – | –
Cc1cc(=O)n(-c2ccc(C(=O)O)cc2)[nH]1 | 28 | – | – | – | – | –
CC(C)C(=O)Nc1cc2c3c(c1)CCC(=O)N3CCC2 | 25 | – | – | – | – | –
CN1CCN(c2ccc(Cl)cc2NC(=O)/C=C/c2cccc(F)c2)CC1 | 31 | – | – | – | – | –
CCOC(=O)Cc1csc(NC(=O)CN2C(=O)c3ccccc3S2(=O)=O)n1 | 33 | – | – | – | · | –
COc1ccc(-c2sc3cc(OC)ccc3c2-c2ccc(OCCN3CCCCC3)cc2)cc1 | – | – | · | · | – | ·
COc1ccc(NC(=O)CN(C)C(=O)c2cn(-c3ccccc3)nc2-c2ccc(Cl)cc2)cc1 | 27 | – | – | – | – | –
O=c1[nH][nH]c(-c2ccccc2O)c1C(C[N+](=O)[O-])c1cccc(Cl)c1 (stereo unspecified) | – | – | – | – | – | ·
CC(C)C#Cc1ccc2c(c1)O[C@H](CN(C)C(=O)c1cnccn1)[C@@H](C)CN([C@@H](C)CO)S2(=O)=O | · | · | · | · | – | ·
Cc1ccc(Cn2c(SC3CCOC3=O)nc3ccccc3c2=O)cc1 (stereo unspecified) | – | – | – | – | · | ·
COc1ccc(C(=O)N2CCC(NC(=O)C(Cc3ccccc3OC)NC(C)=O)CC2)cc1 (stereo unspecified) | – | – | – | · | – | ·
CC(Nc1nc(N2CCNCC2)nc2ccccc12)c1ccccc1 (stereo unspecified) | 26 | – | – | – | – | –
CN(C(=O)CSc1nnn(C)n1)c1ccccc1 | – | – | – | – | – | ·
COC(=O)c1cccc(Nc2nc(-c3cccnc3)nc3ccccc23)c1 | 43 | – | – | – | – | 53
Cc1ccc(NC(=O)CNCc2ccccc2)c(Br)c1 | – | – | – | – | – | ·
CC(=O)NCCc1ccc(S(=O)(=O)Nc2ccc(NC(=O)c3ccc(F)cc3)cc2)cc1 | 29 | – | – | – | – | –
COc1ccccc1N(CC(=O)N(c1ccccc1)C(C)C)S(=O)(=O)c1cccs1 | – | – | – | – | – | ·
O=C(Cn1c2ccc(F)cc2c2nc3n(c(=O)c21)CCS3)Nc1ccccc1C(F)(F)F | 30 | – | – | – | – | 42
COc1ccccc1NC(=S)NCc1cccnc1 | – | – | – | – | – | ·
Cc1ccc2nc(-c3ccc(NC(=O)CSc4ccccc4)cc3)[nH]c2c1 | – | – | – | – | · | ·
O=C(N/N=C/c1cccc([N+](=O)[O-])c1)c1ccc(COc2ccccc2-c2ccccc2)cc1 | 35 | – | – | – | – | –
CC(=O)OC[C@H]1O[C@@H](O[C@H]2C[C@]3(C)C(C[C@@H](O)C4C([C@]5(C)CC[C@@H](C(C)(C)O)O5)CC[C@]43C)[C@@]3(C)CC[C@H](O)C(C)(C)C23)[C@H](O[C@@H]2O[C@@H](C)[C@H](O)[C@@H](O)[C@H]2O)[C@@H](O)[C@@H]1O (stereo partly specified) | – | – | – | – | – | ·

Screening data from PubChem.
